Source: ChEMBL document CHEMBL3407436, “Design and development of novel Mycobacterium tuberculosis L-alanine dehydrogenase inhibitors” (Eur J Med Chem, 2015)
Values after ≈ are worked out from the molar mass of the structure shown.

Experiments:
[1] = Inhibition of Mycobacterium tuberculosis AlaDH using L-alanine as substrate after 20 mins by spectrophotometry
Summary of the method: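 125 mM glycine-KOH buffer pH 10.2, 1 mM NAD⁺, 50 mM L-alanine, enzyme at a level set by range finding; 20 min at 37°C. NADH formation from oxidative deamination monitored continuously at 340 nm. Compounds tested at 25 to 0.5 µM; background measured without enzyme. IC₅₀ by software analysis.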

[2] = Cytotoxicity against mouse RAW264.7 cells at 50 uM after 48 hrs by MTT assay; type: cell-based; details: read-out: INH
Summary of the method: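 RAW 264.7 cells grown in RPMI with 10% FBS plus penicillin/streptomycin to 80-90% confluency, seeded ~5,000 cells/well on poly-L-lysine plates, 24 h at 37°C, 5% CO₂. Compounds at 50 µM for 48 h; MTT (0.5 mg/ml) added for 3 h at 37°C; formazan read at 595 nm.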

[3] = system: Mycobacterium tuberculosis; assay: Antimycobacterial activity against Mycobacterium tuberculosis H37Rv ATCC 27294 after 28 days by agar dilution method; type: functional; details: H37Rv ATCC 27294, 672 h
Summary of the method: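 Two-fold serial dilutions incorporated into Middlebrook 7H11 agar with OADC, final 50 to 0.78 µg/mL. Inoculum from fresh 7H11 slants adjusted to 1 mg/mL wet weight in 0.05% Tween 80 saline, diluted 10^-2 (~10⁷ cfu/mL). 5 µL spotted per tube; 37 °C, read after 28 days. MIC = lowest concentration completely inhibiting growth; duplicates.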

[4] = system: Mycobacterium tuberculosis; assay: Antimycobacterial activity against dormant Mycobacterium tuberculosis H37Rv model assessed as log reduction at 10 ug/ml incubated for 7 days measured after 28 days in presence of nutrient deprived condition; type: functional
Summary of the method: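 H37Rv grown in 7H9/OADC, pelleted, washed twice and resuspended in PBS in sealed bottles, starved 6 weeks at 37°C. Treated at 10 µg/ml for 7 days. Suspensions diluted 10-fold to 10^-6 in 7H9/OADC and plated in triplicate; 37°C for 28 days without agitation. Wells with visible growth scored positive, MPN calculated statistically.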

[5] = system: Mycobacterium tuberculosis; assay: Binding affinity to Mycobacterium tuberculosis AlaDH assessed as protein-ligand stabilization by measuring shift in melting temperature by differential scanning fluorimetry
Summary of the method: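 Thermal shift assay on MTB L-AlaDH with Sypro Orange dye in a real-time PCR instrument. Samples equilibrated at 25°C for 3 min, then heated to 95°C in 0.1°C steps with fluorescence read at each step. Tm of protein-ligand complex compared with native protein Tm.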

SMILES	IC50 ([1]; read-out: IC50) [nM]	cytotoxicity at 48 h, 50 µM [2] [%]	MIC [3] [µM]	FC [4]	ΔTm [5] [°C]	IC50 [1]
CN1CCc2c(sc(NC(=O)c3ccc(OCc4ccccc4)cc3)c2C(N)=O)C1	1220	37.6	15.3 (≈ 6.47 µg/mL)	2	–	–
COc1ccc(NC(=O)N2CCc3c(sc(NC(=O)c4ccc([N+](=O)[O-])s4)c3C(N)=O)C2)cc1	8170	–	–	–	–	–
Cc1ccc(N2C(=N)S/C(=C\c3ccc(OCc4ccccc4)cc3)C2=O)c(C)c1	6080	36.8	1.88 (≈ 0.779 µg/mL)	–	–	–
N=C1S/C(=C\c2ccc(OCc3ccccc3)cc2)C(=O)N1c1ccc(Cl)cc1Cl	3490	13.8	13.8 (≈ 6.27 µg/mL)	2	–	–
CC(=O)N1CCc2c(sc(NC(=O)C3CC3)c2C(N)=O)C1	20100	–	–	–	–	–
N#C/C(=C\c1cccs1)c1nc2cc([N+](=O)[O-])ccc2[nH]1	21300	–	–	–	–	–
CC(=O)N1CCc2c(sc(NC(=O)c3ccc(OCc4ccccc4)cc3)c2C(N)=O)C1	630	11.6	1.56 (≈ 0.701 µg/mL)	2	–	–
NC(=O)c1c(NC(=O)c2ccc(Cl)cc2)sc2c1CCN(Cc1ccccc1)C2	1140	11.1	3.67 (≈ 1.56 µg/mL)	2	–	–
N=C1S/C(=C\c2ccc(OCc3ccccc3)cc2)C(=O)N1c1ccc([N+](=O)[O-])cc1	6160	17.3	7.23 (≈ 3.12 µg/mL)	–	–	–
CN1CCc2c(sc(NC(=O)c3ccc(Oc4ccccc4)cc3)c2C(N)=O)C1	730	58.9	1.85 (≈ 0.754 µg/mL)	2	–	–
NC(=O)c1c(NC(=O)c2ccc(Oc3ccccc3)cc2)sc2c1CCN(Cc1ccccc1)C2	780	23.6	3.58 (≈ 1.73 µg/mL)	2	–	–
Cc1cccc(C)c1N1C(=N)S/C(=C\c2ccc(OCc3ccccc3)cc2)C1=O	1740	38.7	60.4 (≈ 25 µg/mL)	2	1.4	–
NC(=O)c1c(NC(=O)c2ccc(Cl)cc2)sc2c1CCN(C(=O)c1ccccc1)C2	1500	42.5	28.5 (≈ 12.5 µg/mL)	2	–	–
NC(=O)c1c(NC(=O)c2ccc(OCc3ccccc3)cc2)sc2c1CCN(Cc1ccccc1)C2	810	24	12.6 (≈ 6.26 µg/mL)	2	–	–
CC(C)(C)OC(=O)N1CCc2c(sc(NC(=O)c3ccc(OCc4ccccc4)cc3)c2C(N)=O)C1	640	52.1	1.53 (≈ 0.777 µg/mL)	2	–	–
N=C1S/C(=C\c2ccc(OCc3ccccc3)cc2)C(=O)N1c1ncc([N+](=O)[O-])s1	6770	–	–	–	–	–
N=C1S/C(=C\c2ccc(OCc3ccccc3)cc2)C(=O)N1c1ccc(Br)cc1	22300	7.83	3.35 (≈ 1.56 µg/mL)	–	–	–
CC(=O)N1CCc2c(sc(NC(=O)c3ccc(Cl)cc3)c2C(N)=O)C1	640	38.4	4.13 (≈ 1.56 µg/mL)	–	1.7	–
Cc1ccc(C)c(N2C(=N)S/C(=C\c3ccc(OCc4ccccc4)cc3)C2=O)c1	1340	45.8	15.1 (≈ 6.26 µg/mL)	2	4.6	–
CC[C@@H](CO)NCCN[C@@H](CC)CO [ETHAMBUTOL]	–	–	7.64 (≈ 1.56 µg/mL)	–	–	Not Active

SMILES	IC50 ([1]; read-out: IC50) [nM]	cytotoxicity at 48 h, 50 µM [2] [%]	MIC [3] [µM]	FC [4]	ΔTm [5] [°C]	IC50 [1]
NC(=O)c1c(NC(=O)c2ccc(OCc3ccccc3)cc2)sc2c1CCN(C(=O)c1ccccc1)C2	800	13.7	12.9 (≈ 6.62 µg/mL)	2	–	–
N=C1S/C(=C\c2ccc(OCc3ccccc3)cc2)C(=O)N1c1ncccn1	7520	26.6	4.02 (≈ 1.56 µg/mL)	–	–	–
NC(=O)c1c(NC(=O)c2ccc(Oc3ccccc3)cc2)sc2c1CCN(C(=O)c1ccccc1)C2	1110	4.71	3.47 (≈ 1.73 µg/mL)	2	–	–
Cc1cccc(N2C(=N)S/C(=C\c3ccc(OCc4ccccc4)cc3)C2=O)n1	9440	25.1	1.94 (≈ 0.779 µg/mL)	–	–	–
N=C1S/C(=C\c2ccc(OCc3ccccc3)cc2)C(=O)N1c1ccccn1	2120	37.2	8.06 (≈ 3.12 µg/mL)	2	–	–
NNC(=O)c1ccncc1 [ISONIAZID]	–	–	0.72 (≈ 0.0987 µg/mL)	1.2	–	Not Active
COc1c(N2C[C@@H]3CCCN[C@@H]3C2)c(F)cc2c(=O)c(C(=O)O)cn(C3CC3)c12 [MOXIFLOXACIN]	–	–	1.24 (≈ 0.498 µg/mL)	2.5	–	Not Active
N=C1S/C(=C\c2ccc(OCc3ccccc3)cc2)C(=O)N1c1ccccc1	2270	37.9	16.2 (≈ 6.26 µg/mL)	–	–	–
Cc1c(Cl)cccc1N1C(=N)S/C(=C\c2ccc(OCc3ccccc3)cc2)C1=O	13000	59.7	14.4 (≈ 6.26 µg/mL)	–	–	–
N=C1S/C(=C\c2ccc(OCc3ccccc3)cc2)C(=O)N1c1ccc(F)cc1	8550	10.5	7.72 (≈ 3.12 µg/mL)	2	–	–
N=C1S/C(=C\c2ccc(OCc3ccccc3)cc2)C(=O)N1c1ccccc1[N+](=O)[O-]	15000	24.4	58 (≈ 25 µg/mL)	2	–	–
CC(=O)N1CCc2c(sc(NC(=O)c3ccc(Oc4ccccc4)cc3)c2C(N)=O)C1	660	32.9	6.11 (≈ 2.66 µg/mL)	–	–	–
CN1CCc2c(sc(NC(=O)c3ccc(Cl)cc3)c2C(N)=O)C1	670	38.5	8.95 (≈ 3.13 µg/mL)	2	–	–
CC(C)(C)OC(=O)N1CCc2c(sc(NC(=O)c3ccc(Cl)cc3)c2C(N)=O)C1	580	37.3	1.79 (≈ 0.78 µg/mL)	–	1.8	–
N=C1S/C(=C\c2ccc(OCc3ccccc3)cc2)C(=O)N1c1ccc(Cl)cc1	7010	16.4	7.42 (≈ 3.12 µg/mL)	–	–	–
CO[C@H]1/C=C/O[C@@]2(C)Oc3c(C)c(O)c4c(O)c(c(/C=N/N5CCN(C)CC5)c(O)c4c3C2=O)NC(=O)/C(C)=C\C=C\[C@H](C)[C@H](O)[C@@H](C)[C@@H](O)[C@@H](C)[C@H](OC(C)=O)[C@@H]1C [RIFAMPIN]	–	–	0.15 (≈ 0.123 µg/mL)	2	–	Not Active
CC(C)(C)OC(=O)N1CCc2c(sc(NC(=O)c3ccc(Oc4ccccc4)cc3)c2C(N)=O)C1	1120	26.9	6.33 (≈ 3.12 µg/mL)	2	–	–
N=C1S/C(=C\c2ccc(OCc3ccccc3)cc2)C(=O)N1c1cccc([N+](=O)[O-])c1	5560	52.9	14.5 (≈ 6.26 µg/mL)	–	–	–
CCc1nc(Nc2ccccc2)c2c3c(sc2n1)CCCC3	15100	–	–	–	–	–
